Laboratory results reported in ChEMBL document CHEMBL3271969, “2-pyridylimidazoles as inhibitors of xanthine oxidase” (J Med Chem, 1977).

Assays:
[1] = Dissociation constant, apparent pKa of the compound; format: physicochemical
[2] = molecular target: T1, Xanthine dehydrogenase/oxidase (Bos taurus, UniProt P80457); test: Inhibition of bovine xanthine oxidase at 2 X 10^-5 M; conditions: cattle; for inhibition (INH): 20 µM
Procedure, shortened: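 Bovine xanthine oxidase, diluted 1:300 to give ΔOD292 of 0.09–0.12 per min, starts the reaction in 0.05 M phosphate buffer pH 7.5 with hypoxanthine at 3×10^-5 M plus inhibitor.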

[3] = molecular target: T1, Xanthine dehydrogenase/oxidase; test: Inhibition of bovine xanthine oxidase; conditions: read-out: I50
[4] = Association constant, apparent pKa of the compound; format: physicochemical

T1 sequence (P80457 whole entry): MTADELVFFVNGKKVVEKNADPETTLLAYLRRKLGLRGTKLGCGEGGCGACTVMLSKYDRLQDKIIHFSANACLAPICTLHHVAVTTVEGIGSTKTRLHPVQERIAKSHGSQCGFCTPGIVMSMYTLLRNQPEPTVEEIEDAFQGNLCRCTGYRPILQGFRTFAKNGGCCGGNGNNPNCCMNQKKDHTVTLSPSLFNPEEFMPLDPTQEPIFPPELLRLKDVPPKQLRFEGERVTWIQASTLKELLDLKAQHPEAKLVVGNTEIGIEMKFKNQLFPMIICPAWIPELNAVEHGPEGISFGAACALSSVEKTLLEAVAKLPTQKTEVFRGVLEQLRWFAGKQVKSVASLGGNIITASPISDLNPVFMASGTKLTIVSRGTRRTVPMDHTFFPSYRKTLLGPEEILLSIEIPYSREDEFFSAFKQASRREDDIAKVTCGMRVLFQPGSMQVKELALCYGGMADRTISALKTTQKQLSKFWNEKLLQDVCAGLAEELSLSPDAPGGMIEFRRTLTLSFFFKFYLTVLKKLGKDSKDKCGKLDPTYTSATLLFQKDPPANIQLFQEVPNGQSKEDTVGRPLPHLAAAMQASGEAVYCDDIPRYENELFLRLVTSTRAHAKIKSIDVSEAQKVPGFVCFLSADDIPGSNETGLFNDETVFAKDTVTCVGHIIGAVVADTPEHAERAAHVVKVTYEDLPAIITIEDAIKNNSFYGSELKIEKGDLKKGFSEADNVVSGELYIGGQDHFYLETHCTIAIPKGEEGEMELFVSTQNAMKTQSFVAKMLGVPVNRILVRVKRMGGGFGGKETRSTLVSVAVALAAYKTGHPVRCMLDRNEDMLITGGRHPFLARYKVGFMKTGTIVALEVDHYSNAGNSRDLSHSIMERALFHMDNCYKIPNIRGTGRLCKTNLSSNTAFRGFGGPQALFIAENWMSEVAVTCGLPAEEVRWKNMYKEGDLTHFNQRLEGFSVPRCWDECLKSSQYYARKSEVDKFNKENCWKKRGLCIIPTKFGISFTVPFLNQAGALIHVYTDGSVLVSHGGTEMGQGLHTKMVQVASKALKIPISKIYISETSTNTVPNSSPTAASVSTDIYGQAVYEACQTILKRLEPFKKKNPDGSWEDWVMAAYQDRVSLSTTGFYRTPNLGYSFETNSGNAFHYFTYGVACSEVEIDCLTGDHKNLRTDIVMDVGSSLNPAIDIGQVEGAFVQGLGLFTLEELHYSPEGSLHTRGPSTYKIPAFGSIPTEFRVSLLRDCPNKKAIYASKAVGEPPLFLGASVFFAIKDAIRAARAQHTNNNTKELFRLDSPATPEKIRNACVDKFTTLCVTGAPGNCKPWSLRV

Compound | inhibition (INH) [2] | IC50 [3] | other results
O=[N+]([O-])c1c[nH]cn1 | Not Active |  | pKa [1]: 9
FC(F)(F)c1cnc(-c2cccnc2)[nH]1 |  | 40 µM | pKa [1]: 10.2; pKa [4]: 3.5
c1cc(-c2ncc[nH]2)ccn1 | Not Active |  | 
c1cncc(-c2ncc[nH]2)c1 | Not Active |  | 
O=[N+]([O-])c1cnc(-c2ccncc2)[nH]1 |  | 0.35 µM | 
O=[N+]([O-])c1cnc(-c2cccnc2)[nH]1 |  | 1.3 µM | 
Cc1cnc(-c2ccncc2)[nH]1 | Not Active |  | 
Cc1cnc(-c2cccnc2)[nH]1 | Not Active |  | 
O=C(O)c1cnc(-c2ccncc2)[nH]1 |  |  | inhibition at 20 µM [2]: 34%
COC(=O)c1cnc(-c2ccncc2)[nH]1 |  |  | inhibition at 20 µM [2]: 10%
N#Cc1cnc(-c2ccncc2)[nH]1 |  | 5.6 µM | 
O=C(O)c1nc(-c2ccncc2)[nH]c1C(=O)O |  | 5.8 µM | 
O=C(O)c1nc(-c2cccnc2)[nH]c1C(=O)O |  | 1 µM | 
COC(=O)c1nc(-c2ccncc2)[nH]c1C(=O)OC | Not Active |  | pKa [1]: 7.15; pKa [4]: 3.98
COC(=O)c1nc(-c2cccnc2)[nH]c1C(=O)OC | Not Active |  | 
NC(=O)c1nc(-c2ccncc2)[nH]c1C(N)=O |  |  | inhibition at 20 µM [2]: 14%

Compound | inhibition (INH) [2] | IC50 [3] | other results
NC(=O)c1nc(-c2cccnc2)[nH]c1C(N)=O | Not Active |  | 
N#Cc1nc(-c2ccncc2)[nH]c1C#N |  | 0.02 µM | 
N#Cc1nc(-c2cccnc2)[nH]c1C#N |  | 35 µM | 
N#Cc1nc(-c2ccncc2)[nH]c1C(N)=O |  | 0.5 µM | 
Clc1nc(-c2cccnc2)[nH]c1Cl |  |  | inhibition at 20 µM [2]: 29%
Brc1nc(-c2cccnc2)[nH]c1Br |  | 20 µM | 
FC(F)(F)c1cnc(-c2ccncc2)[nH]1 |  | 2 µM | pKa [1]: 9.73; pKa [4]: 3.76
Clc1ccc2[nH]c(-c3ccncc3)nc2c1 |  |  | pKa [1]: 10; pKa [4]: 3.5
Clc1cc2nc(-c3ccncc3)[nH]c2cc1Cl |  | 15 µM | pKa [1]: 9.33; pKa [4]: 3
c1cnc2[nH]c(-c3ccncc3)nc2c1 | Not Active |  | 
c1cncc(-c2nc3cccnc3[nH]2)c1 | Not Active |  | 
c1cc(-c2nc3cnccc3[nH]2)ccn1 |  | 13 µM | 
c1cncc(-c2nc3cnccc3[nH]2)c1 |  |  | inhibition at 20 µM [2]: 23%
c1ccc2[nH]c(-c3ccncc3)nc2c1 | Not Active |  | pKa [1]: 10.9; pKa [4]: 3.85
Clc1ccc2nc(-c3cccnc3)[nH]c2c1 | Not Active |  | 
